Consider seven compounds from ChEMBL document CHEMBL4699422, “Synthesis and initial pharmacology of dual-targeting ligands for putative complexes of integrin alphaVbeta3 and PAR2” (RSC Med Chem, 2020).

Active and inactive are the calls of the source. No cut-off for these calls is given here. Where a SMILES comes first, the peptide text is derived from it. [ ]: non-standard residue; d: D form. The star is where a group is joined. X1 = COCc1cn(CCOCCOCCOCCOCCOCCOCCN*)nn1; Orn = NCCC[C@H](N)C(=O)O; 2Furoyl = O=C(c1ccco1)*

One may read the EC50 as the midpoint of the concentration-response curve.

Experiment [1] addresses T1, Proteinase-activated receptor 2 (Homo sapiens, UniProt P55085).
T1 sequence (P55085 whole entry): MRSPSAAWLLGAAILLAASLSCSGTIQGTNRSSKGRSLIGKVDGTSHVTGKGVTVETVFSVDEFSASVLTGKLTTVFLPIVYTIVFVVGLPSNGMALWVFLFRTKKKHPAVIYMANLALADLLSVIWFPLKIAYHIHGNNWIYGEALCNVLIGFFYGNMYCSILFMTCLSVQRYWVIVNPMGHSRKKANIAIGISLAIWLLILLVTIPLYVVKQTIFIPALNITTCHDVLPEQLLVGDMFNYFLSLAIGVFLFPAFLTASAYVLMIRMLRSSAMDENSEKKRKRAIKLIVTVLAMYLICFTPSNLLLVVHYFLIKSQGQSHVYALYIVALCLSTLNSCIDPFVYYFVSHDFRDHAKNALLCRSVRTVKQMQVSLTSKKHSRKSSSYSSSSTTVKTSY
In words: Agonist activity at PAR2 in human EA.hy926 cells assessed as stimulation of calcium mobilization by Fluo-4-AM dye-based FLIPR assay. The format is functional, cell-based, EA.hy 926. An outline of the steps: (§1)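 EA.hy926 cells, passages 7–9, grown in DMEM (4.5 g/L glucose, 4 mM L-glutamine, 1 mM pyruvate, FBS, pen/strep). Calcium read on plate reader as normalized ΔRFU over basal. %Stimulation relative to 100 μM SLIGKV-NH₂ (100%). Curves fitted by 4-variable non-linear regression.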
For orientation: A change in cytosolic calcium serves as a functional read-out for many receptors and channels.

Experiment [2] has as its target T2, Integrin alpha-V/beta-3 (Homo sapiens) (UniProt P05106+P06756). As to the kind of experiment: Antagonist activity at integrin alphavbeta3 receptor in HUVEC cells assessed as inhibition of cell adhesion to human vitronectin at 50 uM preincubated for 30 mins followed by transferring to vitronectin coated plates and measured after 1 hr by DAPI staining based inverted fluorescence microscopic analysis. The following applies: filed as antagonist, time 90.0 min. An outline of the steps: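 Wells coated overnight at 4 °C with 20 μg/mL human vitronectin in PBS pH 7.4, blocked with 1% BSA 1 h at 37 °C. HUVEC washed, in DMEM, treated ± 50 μM ligand 30 min at 25 °C, seeded, 1 h at 37 °C. Washed 3× PBS, fixed 3.7% formaldehyde 5 min, nuclei DAPI-stained (5 μg/mL), imaged at 10×.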

In experiment [3] the target is T2, Integrin alpha-V/beta-3 (Homo sapiens). As to the kind of experiment: Inhibition of Alexa Fluor 647 labelled fibronectin binding to integrin alphavbeta3 receptor (unknown origin) expressed in HEK293FT cells at 5 uM preincubated for 10 mins followed by fibronectin addition and measured after 30 mins by flow cytometric analysis. Format: cell-based. The following applies: filed as antagonist, time 40.0 min. The gist of the method:
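HEK293FT co-transfected with αV and β3 constructs (≥24 h), in HBSGB (20 mM HEPES pH 7.4, 150 mM NaCl, 5.5 mM glucose, 1% BSA). Cells ± 5 or 50 μM ligand 10 min at 25 °C in 0.2 mM CaCl₂/2 mM MnCl₂ (activating), then Alexa647-Fn (15 μg/mL) plus Alexa488 anti-β3 AP3, 30 min at 25 °C. Resting control in 1 mM Ca²⁺/1 mM Mg²⁺. Flow cytometry on AP3-positive cells; Fn MFI expressed as % of AP3 MFI.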
(A flow cytometer gives signals particle by particle.)

In experiment [4] the target is Proteinase-activated receptor 2 (Homo sapiens) (UniProt P55085). In words: (§2) Agonist activity at PAR2 in human EA.hy926 cells assessed as stimulation of calcium mobilization treated with cRGD for 30 mins prior to compound addition by Fluo-4-AM dye-based FLIPR assay. The format is functional, cell-based. The following applies: EA.hy 926, filed as agonist. The gist of the method:
as §1

Experiment [5] shares this target. In words: (§3) Agonist activity at PAR2 in human EA.hy926 cells assessed as stimulation of calcium mobilization preincubated for 2 hrs with LPS and 30 mins with cRGD followed by compound addition by Fluo-4-AM dye-based FLIPR assay. The format is functional, cell-based. The following applies: EA.hy 926, filed as agonist.
For experiment [6] the target is unchanged. In words: (§4) Agonist activity at PAR2 in human EA.hy926 cells assessed as stimulation of calcium mobilization preincubated for 2 hrs with LPS followed by compound addition in absence of cRGD by Fluo-4-AM dye-based FLIPR assay. Format: functional, cell-based. The settings on record: EA.hy 926, filed as agonist.
Experiment [7] concerns the target T1, Proteinase-activated receptor 2. Described as §2. The format is functional, cell-based, EA.hy 926. An outline of the steps:
as §1

Experiment [8] shares this target. The description is as §3. Format: functional, cell-based, EA.hy 926.
The target is the same in experiment [9]. The description is as §4. The format is functional, cell-based, EA.hy 926.

Regarding `CC[C@H](C)[C@H](NC(=O)[C@H](CC(C)C)NC(=O)c1ccco1)C(=O)NCC(=O)N[C@@H](CCCN=C(N)N)C(=O)N[C@@H](CC(C)C)C(=O)N[C@@H](CCCN)C(N)=O` (2Furoyl-LIGRL[Orn]-NH2), the EC50 in [1] was 350 nM.
On the same count and under the same terms, the figure for `CC[C@H](C)[C@H](NC(=O)[C@H](CC(C)C)NC(=O)c1ccco1)C(=O)NCC(=O)N[C@@H](CCCNC(=N)N)C(=O)N[C@@H](CC(C)C)C(=O)N[C@@H](CCCN)C(=O)NCCOCCOCCOCCOCCOCCOCCOCCOCCn1cc(C[C@H]2CN[C@@H](CCCNC(=N)N)C(=O)NCC(=O)N[C@@H](CC(=O)O)C(=O)N[C@H](Cc3ccccc3)C(=O)N2)nn1` is 62 nM.
Turning to `CC[C@H](C)[C@H](NC(=O)[C@H](CC(C)C)NC(=O)c1ccco1)C(=O)NCC(=O)N[C@@H](CCCNC(=N)N)C(=O)N[C@@H](CC(C)C)C(=O)N[C@@H](CCCN)C(=O)NCCOCCOCCOCCOCCOCCOCCOCCOCCOCCOCCOCCOCCOCCOCCOCCOCCOCCOCCOCCOCCOCCOCCOCCn1cc(C[C@H]2CN[C@@H](CCCNC(=N)N)C(=O)NCC(=O)N[C@@H](CC(=O)O)C(=O)N[C@H](Cc3ccccc3)C(=O)N2)nn1`, in [1], the EC50 amounted to 130 nM. For the same compound, the inhibition result in experiment [2] and in [3] was “Active” in each case.
For `COCc1cn(CCOCCOCCOCCOCCOCCOCCNC(=O)[C@@H](NC(=O)[C@H](CC2CCCCC2)NC(=O)c2ccno2)C2CCCCC2)nn1`, in [1], the half-maximal effective concentration (EC50) turned out to be 890 nM.
As to `COc1ccnc(NCCCOc2ccc(C[C@@H](CC(=O)O)NC(=O)c3ccc(OCc4cn(CCOCCOCCOCCOCCOCCOCCNC(=O)[C@@H](NC(=O)[C@H](CC5CCCCC5)NC(=O)c5ccno5)C5CCCCC5)nn4)cc3)cc2)c1`, the EC50 in experiment [1] was determined as 1200 nM. For the same compound, the result in [4], in experiment [5] and in experiment [6] was Active. Also, the inhibition entry in experiment [2] was “Active”.
Take `CC[C@H](C)[C@H](NC(=O)[C@H](CC(C)C)NC(=O)c1ccco1)C(=O)NCC(=O)N[C@@H](CCCNC(=N)N)C(=O)N[C@@H](CC(C)C)C(=O)N[C@@H](CCCN)C(=O)NCCOCCOCCOCCOCCOCCOCCn1cc(COC)nn1` (2Furoyl-LIGRL[Orn]-X1): the concentration for a half-maximal effect (EC50) in [1] stood at 73 nM.
Consider `N=C(N)NCCC[C@@H]1NC[C@H](Cc2cn(CCOCCOCCOCCOCCOCCOCCOCCOCCOCCOCCOCCOCCOCCOCCOCCOCCOCCOCCOCCOCCOCCOCCOCCNC(=O)[C@@H](NC(=O)[C@H](CC3CCCCC3)NC(=O)c3ccno3)C3CCCCC3)nn2)NC(=O)[C@@H](Cc2ccccc2)NC(=O)[C@H](CC(=O)O)NC(=O)CNC1=O`, for which the EC50 was found to be 2500 nM in experiment [1], 1200 nM in [7], 1200 nM in [8] and 3500 nM in experiment [9]. The inhibition entry in [2] and in experiment [3] was “Active” in each case.
